In ChEMBL document CHEMBL1155054, “Synthesis, biological evaluation and molecular modelling of N-heterocyclic dipeptide aldehydes as selective calpain inhibitors” (Bioorg Med Chem, 2008):
The source made the active and inactive calls. No cut-off for these calls is given here. Residues, ends and D or L forms follow the SMILES beside them. *: point of attachment. Cbz = O=C(OCc1ccccc1)*

Tests used:
[1] = target: T1, Calpain-2 catalytic subunit (Sus scrofa, UniProt P43367); assay: Inhibition of pig CAPN2
T1 sequence (P43367 whole entry): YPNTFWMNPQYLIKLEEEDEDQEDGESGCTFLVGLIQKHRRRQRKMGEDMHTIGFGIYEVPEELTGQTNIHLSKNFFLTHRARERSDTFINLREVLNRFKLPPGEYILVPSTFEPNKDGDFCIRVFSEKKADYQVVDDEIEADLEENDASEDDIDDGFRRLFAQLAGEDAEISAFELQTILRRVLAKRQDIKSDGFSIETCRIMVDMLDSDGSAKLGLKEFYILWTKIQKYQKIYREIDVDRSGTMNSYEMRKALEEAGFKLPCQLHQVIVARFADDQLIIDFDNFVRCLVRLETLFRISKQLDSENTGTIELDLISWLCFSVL

[2] = target: T2, Calpain-1 catalytic subunit (Sus scrofa, UniProt P35750)
T2 sequence (P35750 whole entry): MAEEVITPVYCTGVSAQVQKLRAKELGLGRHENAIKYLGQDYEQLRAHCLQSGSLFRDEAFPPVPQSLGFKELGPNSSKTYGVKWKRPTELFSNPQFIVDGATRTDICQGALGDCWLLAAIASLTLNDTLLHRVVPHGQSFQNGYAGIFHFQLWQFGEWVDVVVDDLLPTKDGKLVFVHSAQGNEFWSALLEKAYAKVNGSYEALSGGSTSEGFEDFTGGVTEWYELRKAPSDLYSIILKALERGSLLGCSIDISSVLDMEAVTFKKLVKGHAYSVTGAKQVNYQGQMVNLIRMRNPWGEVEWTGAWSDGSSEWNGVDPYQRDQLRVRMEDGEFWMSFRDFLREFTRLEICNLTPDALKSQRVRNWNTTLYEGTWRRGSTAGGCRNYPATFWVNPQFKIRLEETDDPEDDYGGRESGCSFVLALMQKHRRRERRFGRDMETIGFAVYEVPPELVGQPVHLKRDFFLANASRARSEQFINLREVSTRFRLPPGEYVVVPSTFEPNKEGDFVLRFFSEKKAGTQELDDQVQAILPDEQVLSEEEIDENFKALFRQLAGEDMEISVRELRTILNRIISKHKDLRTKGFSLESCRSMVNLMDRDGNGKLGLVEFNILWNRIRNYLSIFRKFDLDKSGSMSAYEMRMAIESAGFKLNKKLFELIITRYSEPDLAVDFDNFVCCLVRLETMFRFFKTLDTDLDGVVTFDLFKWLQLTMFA

[3] = Inhibition of ovine CAPN1; parameters: species or system Ovis aries
Outline: (§1)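 o-CAPN1 or o-CAPN2 partially purified from sheep lung by hydrophobic and ion-exchange chromatography, diluted in 20 mM MOPS, 2 mM EGTA, 2 mM EDTA, 0.5% β-mercaptoethanol pH 7.5. Substrate 0.0005% BODIPY-FL casein in 10 mM CaCl2; inhibitor in DMSO (2% total).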

[4] = Inhibition of ovine CAPN2; parameters: species or system Ovis aries; outline: as §1
[5] = tested on: Lens of camera-type eye; assay: Protection against calcium-induced cataract in ovine lens assessed as reduction in loss of transparency at 10 uM after 44 hrs relative to control; assay type: functional, tissue-based; settings: Ovis aries
[6] = target: T3, Calpain-2 catalytic subunit (Homo sapiens, UniProt P17655); assay: Inhibition of human CAPN2
T3 sequence (P17655 whole entry): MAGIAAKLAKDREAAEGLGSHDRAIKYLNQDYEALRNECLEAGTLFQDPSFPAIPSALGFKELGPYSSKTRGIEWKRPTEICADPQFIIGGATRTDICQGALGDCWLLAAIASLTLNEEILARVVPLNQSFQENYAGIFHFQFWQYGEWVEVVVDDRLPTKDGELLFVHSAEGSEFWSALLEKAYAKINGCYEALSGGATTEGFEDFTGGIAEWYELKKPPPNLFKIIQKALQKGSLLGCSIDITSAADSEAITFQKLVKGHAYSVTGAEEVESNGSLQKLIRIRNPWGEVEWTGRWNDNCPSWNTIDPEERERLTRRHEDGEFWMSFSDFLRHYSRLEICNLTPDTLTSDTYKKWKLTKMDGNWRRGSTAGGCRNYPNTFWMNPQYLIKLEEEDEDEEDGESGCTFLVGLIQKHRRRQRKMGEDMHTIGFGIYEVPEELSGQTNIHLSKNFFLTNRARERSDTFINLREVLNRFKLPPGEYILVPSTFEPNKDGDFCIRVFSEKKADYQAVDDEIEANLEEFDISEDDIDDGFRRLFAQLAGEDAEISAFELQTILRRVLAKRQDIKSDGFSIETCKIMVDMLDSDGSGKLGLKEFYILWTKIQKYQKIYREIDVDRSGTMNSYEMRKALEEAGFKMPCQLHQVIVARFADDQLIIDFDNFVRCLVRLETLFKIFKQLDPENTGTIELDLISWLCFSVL

Row | Compound | IC50 [3] [nM] | IC50 [4] [nM] | further results
1 | CC(C)C[C@@H](C=O)NC(=O)[C@@H](NS(=O)(=O)c1ccc(F)cc1)C(C)C | – | – | IC50 [1]: 78 nM; IC50 [2]: 7.5 nM
2 | CC(C)C[C@@H](C=O)NC(=O)[C@@H](NC(=O)c1ccco1)C(C)C | 790 | 135 | –
3 | CC(C)C[C@@H](C=O)NC(=O)[C@@H](NC(=O)c1ccc(C=O)o1)C(C)C | 960 | 100 | –
4 | CC(C)C[C@@H](C=O)NC(=O)[C@@H](NC(=O)c1ccc[nH]1)C(C)C | 650 | 315 | –
5 | CC(C)C[C@@H](C=O)NC(=O)[C@@H](NC(=O)c1cccs1)C(C)C | 680 | 100 | –
6 | CC(C)[C@H](NC(=O)OCc1ccccc1)C(=O)N[C@H](C=O)Cc1ccccc1 (Cbz-Val-Phe-aldehyde) | – | – | IC50 [6]: 350 nM

Now from value to compound, other results behind:

Row | IC50 [3] [nM] | IC50 [4] [nM] | Compound | further results
7 | 150 | 150 | CC(C)C[C@@H](C=O)NC(=O)[C@@H](NC(=O)c1ccc(C=O)n1C)C(C)C | –
8 | 290 | 140 | COC(=O)c1ccc(C(=O)N[C@H](C(=O)N[C@H](C=O)CC(C)C)C(C)C)[nH]1 | –
9 | 290 | 25 | CC(C)C[C@@H](C=O)NC(=O)[C@@H](NC(=O)c1ccc(C=O)[nH]1)C(C)C | Activity [5]: Active
10 | 530 | 100 | CC(C)C[C@@H](C=O)NC(=O)[C@@H](NC(=O)c1cc(C=O)c[nH]1)C(C)C | –
11 | 340 | 110 | Cc1ccc(C(=O)N[C@H](C(=O)N[C@H](C=O)CC(C)C)C(C)C)[nH]1 | –
12 | 440 | 85 | CC(C)C[C@@H](C=O)NC(=O)[C@@H](NC(=O)c1ccc(C=O)s1)C(C)C | –
